Columns and labels:
[1] = biological target: Muscarinic acetylcholine receptor M3 (Rattus norvegicus, UniProt P08483); assay: Activity at rat muscarinic acetylcholine receptor subtype 3 expressed in CHO cells by calcium mobilization assay; type: functional, cell-based
Procedure, shortened: (§1)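 Muscarinic subtype selectivity by fluorescence calcium mobilization in highly expressing CHO lines with similar receptor levels; Gi/o-coupled M2 and M4 cells co-transfected with chimeric Gqi5 to couple to Ca2+ mobilization. Read-outs are PAM EC50 and ACh max response. Mean ± SEM of at least three independent determinations.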

Homo sapiens = species: Homo sapiens; assay: Selectivity index, ratio of EC50 for human muscarinic acetylcholine receptor subtype 1 to EC50 for human muscarinic acetylcholine receptor subtype 5
[2] = biological target: Sigma non-opioid intracellular receptor 1 (Homo sapiens) (UniProt Q99720); assay: Displacement of radioligand from human sigma-1 receptor at 10 uM
Procedure, shortened: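 Pan Labs lead profiling radioligand binding battery of 68 GPCRs, ion channels and transporters, with test compound present at 10 μM.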

Plasma = assay: Fraction unbound in human plasma at 5 uM incubated for 4 hrs at 37 degC by equilibrium dialysis based LC/MS/MS analysis; type: ADME, cell-free
Procedure, shortened: (§2)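 Fraction unbound measured in rat and human plasma and in rat brain homogenate.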

[3] = Apparent permeability in human Caco2 cells; type: ADME, cell-based; settings: caco-2
[4] = biological target: T1, Muscarinic acetylcholine receptor M1 (Homo sapiens, UniProt P11229); assay: Activity at human muscarinic acetylcholine receptor subtype 1 expressed in CHO cells by calcium mobilization assay; type: functional, cell-based; procedure, shortened: as §1
T1 sequence (P11229 whole entry): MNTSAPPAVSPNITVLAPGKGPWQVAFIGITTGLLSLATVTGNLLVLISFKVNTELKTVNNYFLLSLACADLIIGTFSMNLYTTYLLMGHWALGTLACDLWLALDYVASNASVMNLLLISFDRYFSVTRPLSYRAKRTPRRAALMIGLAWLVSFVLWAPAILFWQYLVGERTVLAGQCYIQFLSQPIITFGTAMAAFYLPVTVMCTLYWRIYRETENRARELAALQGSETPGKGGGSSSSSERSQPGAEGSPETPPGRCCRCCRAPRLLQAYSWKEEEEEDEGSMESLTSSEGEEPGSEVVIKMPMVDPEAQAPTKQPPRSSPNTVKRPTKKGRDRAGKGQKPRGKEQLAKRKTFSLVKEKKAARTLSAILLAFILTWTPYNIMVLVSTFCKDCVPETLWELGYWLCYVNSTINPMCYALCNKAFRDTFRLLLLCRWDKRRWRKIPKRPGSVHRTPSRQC

[5] = Fraction unbound in rat brain at 5 uM incubated for 4 hrs at 37 degC by equilibrium dialysis based LC/MS/MS analysis; type: ADME, tissue-based; procedure, shortened: as §2
[6] = biological target: Muscarinic acetylcholine receptor M3 (Homo sapiens, UniProt P20309); assay: Activity at human muscarinic acetylcholine receptor subtype 3 expressed in CHO cells by calcium mobilization assay acetylcholine; type: functional, cell-based; procedure, shortened: as §1
[7] = biological target: T2, Muscarinic acetylcholine receptor M4 (Rattus norvegicus, UniProt P08485); assay: Activity at rat muscarinic acetylcholine receptor subtype 4 expressed in CHO cells co-transfected with chimeric Gqi5 by calcium mobilization assay; type: functional, cell-based; procedure, shortened: as §1
T2 sequence (P08485 whole entry): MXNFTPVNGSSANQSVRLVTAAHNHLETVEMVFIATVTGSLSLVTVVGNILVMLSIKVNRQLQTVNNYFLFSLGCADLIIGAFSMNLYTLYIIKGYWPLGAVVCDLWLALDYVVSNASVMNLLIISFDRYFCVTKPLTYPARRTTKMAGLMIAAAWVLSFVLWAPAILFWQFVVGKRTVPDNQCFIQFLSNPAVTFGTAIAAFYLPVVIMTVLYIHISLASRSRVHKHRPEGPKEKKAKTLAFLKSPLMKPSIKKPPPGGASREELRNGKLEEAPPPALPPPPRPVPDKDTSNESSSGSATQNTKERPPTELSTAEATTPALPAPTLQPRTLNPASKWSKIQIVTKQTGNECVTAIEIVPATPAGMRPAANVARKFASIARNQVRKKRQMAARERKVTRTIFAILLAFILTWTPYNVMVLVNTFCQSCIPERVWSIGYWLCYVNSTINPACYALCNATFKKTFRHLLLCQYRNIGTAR

[8] = biological target: T3, Muscarinic acetylcholine receptor M5 (Homo sapiens, UniProt P08912); assay: Positive allosteric modulator activity at human muscarinic acetylcholine receptor subtype 5 expressed in CHO cells by calcium mobilization assay; type: functional, cell-based; settings: read-out: EC50
T3 sequence (P08912 whole entry): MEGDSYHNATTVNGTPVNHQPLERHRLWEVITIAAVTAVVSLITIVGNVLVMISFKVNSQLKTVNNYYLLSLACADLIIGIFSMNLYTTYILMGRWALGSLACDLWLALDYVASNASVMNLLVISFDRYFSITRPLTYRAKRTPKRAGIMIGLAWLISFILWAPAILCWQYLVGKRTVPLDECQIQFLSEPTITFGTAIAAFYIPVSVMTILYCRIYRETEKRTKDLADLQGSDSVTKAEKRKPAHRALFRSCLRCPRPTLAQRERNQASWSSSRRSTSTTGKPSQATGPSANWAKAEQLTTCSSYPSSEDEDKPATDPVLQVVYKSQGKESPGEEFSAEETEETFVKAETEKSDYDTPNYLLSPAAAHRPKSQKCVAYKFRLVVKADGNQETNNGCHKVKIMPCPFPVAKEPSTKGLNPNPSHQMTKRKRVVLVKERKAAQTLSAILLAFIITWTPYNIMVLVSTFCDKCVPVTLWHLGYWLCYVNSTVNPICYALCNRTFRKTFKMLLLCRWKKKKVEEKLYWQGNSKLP

Sigma non-opioid intracellular receptor 1 (Homo sapiens), sequence (Q99720 whole entry): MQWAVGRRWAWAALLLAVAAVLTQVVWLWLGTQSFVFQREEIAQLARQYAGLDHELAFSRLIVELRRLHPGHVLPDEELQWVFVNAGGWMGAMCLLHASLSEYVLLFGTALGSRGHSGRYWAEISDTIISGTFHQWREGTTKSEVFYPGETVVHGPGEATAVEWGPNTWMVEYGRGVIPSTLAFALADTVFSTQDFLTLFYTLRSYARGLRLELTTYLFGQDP
Muscarinic acetylcholine receptor M3 (Rattus norvegicus, UniProt P08483), sequence (P08483 whole entry): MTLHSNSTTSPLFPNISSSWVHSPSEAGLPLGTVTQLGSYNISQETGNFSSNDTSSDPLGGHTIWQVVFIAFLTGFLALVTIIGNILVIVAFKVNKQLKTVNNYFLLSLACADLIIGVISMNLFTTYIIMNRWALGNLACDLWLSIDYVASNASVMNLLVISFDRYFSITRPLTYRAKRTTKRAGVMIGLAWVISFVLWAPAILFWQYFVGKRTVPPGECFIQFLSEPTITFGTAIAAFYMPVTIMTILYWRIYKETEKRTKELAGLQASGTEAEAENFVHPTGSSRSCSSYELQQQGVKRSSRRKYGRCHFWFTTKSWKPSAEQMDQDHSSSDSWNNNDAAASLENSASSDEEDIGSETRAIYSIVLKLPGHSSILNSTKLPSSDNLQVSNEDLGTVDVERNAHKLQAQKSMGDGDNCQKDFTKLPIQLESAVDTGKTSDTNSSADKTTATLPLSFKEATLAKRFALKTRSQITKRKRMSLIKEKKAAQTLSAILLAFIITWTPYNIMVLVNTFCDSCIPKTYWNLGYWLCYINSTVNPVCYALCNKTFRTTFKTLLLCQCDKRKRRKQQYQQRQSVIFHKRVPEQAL
Muscarinic acetylcholine receptor M3 (Homo sapiens, UniProt P20309), sequence (P20309 whole entry, looked up): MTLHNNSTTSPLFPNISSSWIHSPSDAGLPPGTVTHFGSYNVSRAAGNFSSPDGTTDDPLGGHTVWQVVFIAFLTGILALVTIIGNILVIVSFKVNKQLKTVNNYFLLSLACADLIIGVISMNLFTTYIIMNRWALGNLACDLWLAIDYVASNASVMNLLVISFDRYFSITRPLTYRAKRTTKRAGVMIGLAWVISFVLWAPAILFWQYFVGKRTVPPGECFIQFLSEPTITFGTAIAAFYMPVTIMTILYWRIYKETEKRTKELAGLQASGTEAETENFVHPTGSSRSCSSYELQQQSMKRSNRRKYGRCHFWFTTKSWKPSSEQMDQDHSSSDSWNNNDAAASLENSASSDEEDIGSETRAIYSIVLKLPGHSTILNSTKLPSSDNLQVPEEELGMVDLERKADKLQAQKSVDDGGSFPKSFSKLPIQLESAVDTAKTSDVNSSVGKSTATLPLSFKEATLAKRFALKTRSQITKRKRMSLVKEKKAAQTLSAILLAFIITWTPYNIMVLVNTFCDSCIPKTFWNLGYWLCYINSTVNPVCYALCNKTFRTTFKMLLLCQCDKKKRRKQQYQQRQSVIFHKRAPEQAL

With `CCN(Cc1ccccc1C(F)(F)F)C(=O)C1CCN(S(=O)(=O)c2ccc3[nH]ncc3c2)CC1` the EC50 [1] was 3.1 µM, the Ratio EC50 (Homo sapiens) was > 10 and the inhibition [2] was 53%. The Fu (Plasma) was 0.015, the Papp [3] was 2.5 ×10⁻⁵ cm/s and the EC50 [4] was 5.4 µM. The Fu [5] was 0.011, the %max [6] was 67% and the EC50 [7] was > 30 µM. For the same compound, the EC50 [8] was 190 nM.

Reference: ChEMBL document CHEMBL3352313 (J Med Chem, 2014)
